# Assay: Toxicity liver stage against HepG2, at 10uM
# Type: cell-based
# Set-up: test concentration 10 uM, cell line HepG2-A16-CD81EGFP
# Conditions: human, HepG2-A16-CD81EGFP cells; read-out: INHIBITION
# Summary of the method: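 Uninfected HepG2-A16-CD81EGFP cells, 3 × 10^3 per well, 1536-well, plated on prespotted compound at 10 μM final, parasite-free screening media added to match infected plates; puromycin 10 μM positive, DMSO 0.5% negative; run in parallel with 48 h PbLuc assay at 37 °C, 5% CO2; viability by CellTiter-Glo luminescence, normalized to controls.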
structure (smiles),measurement,value
COc1ccnc(NC2CCN(CC(=O)Nc3ccccc3)CC2)n1,cytotoxicity at 10 µM,-11%
CC(=O)N1CCC(N[C@@H]2CO[C@H](CNC(=O)c3cccs3)[C@H]2O)CC1,cytotoxicity at 10 µM,1.96%
COCCCNc1c(-c2ccc(Cl)cc2)c(=O)c1=O,cytotoxicity at 10 µM,39.2%
O=C(NC1CCN(c2ccc(-c3ccccc3F)nn2)C1)C1CCC1 (stereo not given),cytotoxicity at 10 µM,26%
CN1CCN(c2cc(NC(=O)Cn3ccc4ccccc43)ncn2)CC1,cytotoxicity at 10 µM,-0.973%
O=C(COc1ccc(Cl)cc1Cl)N1CCCSCC1CN1CCOCC1 (stereo not given),cytotoxicity at 10 µM,4.09%
CCS(=O)(=O)N1C[C@H]2CN(c3cnn(C)c3)C(=O)[C@H]2C1,cytotoxicity at 10 µM,-1.19%
CN(C)C(=O)N[C@@H]1CN(S(C)(=O)=O)[C@@H]2CCCO[C@@H]21,cytotoxicity at 10 µM,2.62%
Cc1nnc([C@@H]2CC[C@@H]3[C@@H](CCN3C3CCOCC3)O2)o1,cytotoxicity at 10 µM,8.58%
CC1c2ncc(Cn3cncn3)n2CCN1C(=O)c1ccccn1 (stereo not given),cytotoxicity at 10 µM,-0.785%
CCOCC1CN(C(=O)C2CCOCC2)Cc2cnn(C)c21 (stereo not given),cytotoxicity at 10 µM,-1.05%
Cc1ncnc2c1CCN(C(=O)c1ccnnc1)CC2,cytotoxicity at 10 µM,9.9%
CN1CCc2c(C#N)c(NCCc3ccccc3)n3cnnc3c2C1,cytotoxicity at 10 µM,12.4%
Nc1cc(-c2c[nH]nc2C2CCCCN2C(=O)C2CCCC2)ccn1 (stereo not given),cytotoxicity at 10 µM,12%
Cc1cc(-c2cnn(CCNC(=O)Cc3ccccn3)c2C2CC2)on1,cytotoxicity at 10 µM,2.8%
CCc1cc(C(=O)N2CCCC(Cc3ccc(NC)nn3)C2)on1 (stereo not given),cytotoxicity at 10 µM,-14.1%
CC1CCCN(Cc2c(C3CCOCC3)[nH]c3ncccc23)C1 (stereo not given),cytotoxicity at 10 µM,-2.03%
CN(C(=O)Nc1cccnc1)C1CCN(c2ccc(Cl)cc2)CC1,cytotoxicity at 10 µM,-2.46%
Cc1cc(C(=O)N(C)S(C)(=O)=O)ccc1F,cytotoxicity at 10 µM,-38.4%
CS(=O)(=O)CCN1CCSCC1c1ccc(Cl)cc1 (stereo not given),cytotoxicity at 10 µM,-24.3%
CCOCC1CCN(C(=O)Nc2ccc(-c3csnn3)cc2)C1 (stereo not given),cytotoxicity at 10 µM,13.7%
COc1ccc(Cl)cc1CS(=O)(=O)Cc1nc(C)no1,cytotoxicity at 10 µM,-2.53%
Cc1cc(NC(=O)NCCO)nn1-c1ccc(Cl)cc1Cl,cytotoxicity at 10 µM,-136%
N#Cc1ccc(CNCCS(=O)(=O)N2CCc3ccccc32)cc1,cytotoxicity at 10 µM,-4.11%
Cn1cccc1C(=O)NC(C)(C(N)=O)c1cccc(C(F)(F)F)c1 (stereo not given),cytotoxicity at 10 µM,3.61%
CCc1nnc(C2Cc3ccccc3CN2Cc2nc(C3CC3)no2)o1 (stereo not given),cytotoxicity at 10 µM,-8.03%
CCc1ccc(C2CCCN2C(=O)NCC(=O)NCC(C)C)o1 (stereo not given),cytotoxicity at 10 µM,17.7%
CCS(=O)(=O)NCCCNC1CSCCc2ccccc21 (stereo not given),cytotoxicity at 10 µM,-3.66%
O=C(NC1CCN(c2cccc(OC(F)(F)F)c2)C1=O)C1CC1 (stereo not given),cytotoxicity at 10 µM,19.2%
COc1ccc(N2CCC(N(C)C(=O)C(C)SC)CC2)cc1 (stereo not given),cytotoxicity at 10 µM,1.69%
Cc1ncsc1C(=O)NCCNc1cnccn1,cytotoxicity at 10 µM,0.00742%
Cc1noc(C)c1CN(Cc1ccccc1)C(C)C,cytotoxicity at 10 µM,-9.74%
CC(c1cccnc1)N1CCN(CCO)CC1 (stereo not given),cytotoxicity at 10 µM,-3.21%
c1cnn(CC2CCCN2c2ncnc3c2CCC3)c1 (stereo not given),cytotoxicity at 10 µM,41.2%
CCc1nnc(CN(C)CC2CCCCC2)o1,cytotoxicity at 10 µM,0.897%
O=C(CNc1ccc(OC2CCOC2)cc1)NCc1cccs1 (stereo not given),cytotoxicity at 10 µM,3.43%
CC(C)(C#N)C(=O)Nc1nccn1Cc1ccc(Br)cc1,cytotoxicity at 10 µM,-47.5%
CN1CCOC(C(=O)Nc2ccc3[nH]nnc3c2)C1 (stereo not given),cytotoxicity at 10 µM,6.77%
CN1CCOC(C(=O)Nc2ccc3c(c2)nc(C2CC2)n3C)C1 (stereo not given),cytotoxicity at 10 µM,-5.5%
CC1CN(C)CCN1C(=O)NCCCn1ccnc1 (stereo not given),cytotoxicity at 10 µM,-45.5%
CNC(=O)COc1ccc(CNc2c(Cl)cccc2C#N)cc1,cytotoxicity at 10 µM,-55.9%
COc1cccc(S(=O)(=O)CCN2CCC3(CC2)OCCO3)c1,cytotoxicity at 10 µM,4.62%
CCN1CCCN(C(=O)c2cnc(OC(C)C)c(Cl)c2)CC1,cytotoxicity at 10 µM,-14.4%
CCOCC1c2c(ncn2C)CCN1C(=O)c1cscn1 (stereo not given),cytotoxicity at 10 µM,-98.2%
OCCN1CCC(F)(F)C2(CCN(c3cccnc3)C2)C1 (stereo not given),cytotoxicity at 10 µM,-94.7%
NC(=O)N1C[C@H](NC(=O)c2cscn2)[C@@H]2OCCC[C@@H]21,cytotoxicity at 10 µM,-99%
O=S(=O)(c1ccccc1)N1CCC2(CCCN2Cc2ccccc2Cl)C1 (stereo not given),cytotoxicity at 10 µM,-74.5%
Cn1cccc1C(=O)NCc1cn2c(n1)CN(C(=O)c1ccsc1)CC2,cytotoxicity at 10 µM,-112%
COCC1CN(Cc2ccccn2)Cc2nn(C)cc21 (stereo not given),cytotoxicity at 10 µM,-87.5%
COCCN(C)C[C@@H]1CN(C(=O)C(C)(C)c2ccccc2)C[C@@H]1CO,cytotoxicity at 10 µM,16.7%
COc1cccc2ccc(CN3CCN(c4ncccc4C)CC3)nc12,cytotoxicity at 10 µM,-5.21%
CN(Cc1cccnc1)CC1CC12CCCC2 (stereo not given),cytotoxicity at 10 µM,-0.243%
CN1[C@@H](c2ccccc2)[C@@H](C(=O)NCc2ccccn2)C[C@@]1(C)C(=O)O,cytotoxicity at 10 µM,-3.8%
O=C1NCCN2CCN(C(=O)NCCc3ccccc3)CC12 (stereo not given),cytotoxicity at 10 µM,17.6%
CCc1c(C(=O)N2CCN(C)[C@@H]3CS(=O)(=O)C[C@@H]32)[nH]c2ccccc12,cytotoxicity at 10 µM,-6.08%
CC(C)=CCCC(C)CN1CCC(n2cc(C(=O)NCCO)nn2)CC1 (stereo not given),cytotoxicity at 10 µM,0.232%
CCC(C)Oc1ccc(CNCCNS(C)(=O)=O)cc1Cl (stereo not given),cytotoxicity at 10 µM,-6.78%
CN(C)c1nc2c(c(N3CCC(O)CC3)n1)CN(CC1CCOC1)CC2 (stereo not given),cytotoxicity at 10 µM,-0.473%
O=C(c1ccc2occc2c1)N1CCC(C(=O)O)(n2cccn2)CC1,cytotoxicity at 10 µM,-0.657%
c1cn(CCc2c[nH]cn2)c(-c2cc(CN3CCCC3)cs2)n1,cytotoxicity at 10 µM,-1.45%
Cc1cc(CN2CCCn3nc(CCC(=O)O)cc3C2)ccc1F,cytotoxicity at 10 µM,2.28%
Cc1cc(CNC(=O)CC2CCN(C(C)C)CC2)n(C)n1,cytotoxicity at 10 µM,-1.77%
CN1CC2(CCCN(c3cnccn3)C2)OC1=O (stereo not given),cytotoxicity at 10 µM,-43.2%
Cc1ccc(CN(Cc2ccccn2)C(=O)[C@H]2CC[C@@H](N)C2)s1,cytotoxicity at 10 µM,-0.327%
CCN(C)C(=O)c1ccc(N2CCC(Oc3cccc(F)c3)CC2)nc1,cytotoxicity at 10 µM,-23.7%
CN(Cc1ccoc1)C(=O)C1CCN(C(=O)C2CCCC2)CC1,cytotoxicity at 10 µM,-7.77%
CCCc1nnc(N2CC[C@@](O)(C3CCOCC3)[C@H](C)C2)s1,cytotoxicity at 10 µM,8.26%
CCC(C(=O)N(Cc1ccccc1OC)C1CC1)n1cccn1 (stereo not given),cytotoxicity at 10 µM,-44%
CN(Cc1nc(C2CC2)no1)C(=O)c1cccc(CC2CCNCC2)c1,cytotoxicity at 10 µM,2.74%
O=C(c1cccnc1)N1CCOC(CCCc2ccccc2)C1 (stereo not given),cytotoxicity at 10 µM,7.07%
CN(C)S(=O)(=O)c1csc(C(=O)N2CCC(C(N)=O)CC2)c1,cytotoxicity at 10 µM,-46.5%
Cc1cccc(NCc2nn(C)c(=O)[nH]2)c1,cytotoxicity at 10 µM,2.6%
Cc1nc2c(c(=O)n1C)CCN(Cc1cc3ccccc3[nH]1)CC2,cytotoxicity at 10 µM,-8.42%
CC(C)CNC(=O)c1ccc2c(=O)n(-c3ccccc3)cnc2c1,cytotoxicity at 10 µM,-5.52%
CN(C)C1CCCN(C(=O)c2ccc3sc4c(c3c2)CCNC4=O)CC1 (stereo not given),cytotoxicity at 10 µM,-8.58%
CCC(C(=O)NCc1csc(-c2ncccn2)n1)n1cccn1 (stereo not given),cytotoxicity at 10 µM,-5.79%
CNC(=O)[C@@H]1C[C@@H](N)CN1C1CCN(c2ccccc2F)CC1,cytotoxicity at 10 µM,-53.3%
O=C1CC2(CCN(CCO)CC2)CN1Cc1cc(F)cc(F)c1,cytotoxicity at 10 µM,-15.7%
Cn1cccc1CCC(=O)N1CCC2(CC1)c1ccccc1CC2O (stereo not given),cytotoxicity at 10 µM,-8.57%
COc1cnc(C2(O)CCN(C(=O)c3cccnc3)CC2)c(OC)n1,cytotoxicity at 10 µM,0.41%
CCc1noc(CN(C)CC(c2cccs2)N2CCOCC2)n1 (stereo not given),cytotoxicity at 10 µM,-4.56%
CN1C(=O)CN(C(=O)c2ccc(=O)n(C)c2)c2ccccc21,cytotoxicity at 10 µM,-6.67%
Cc1csc(N2CCN(C(=O)C(C)n3cncn3)CC2)n1 (stereo not given),cytotoxicity at 10 µM,0.652%
CC(C)Sc1ncccc1C(=O)NCc1ccc(O)cc1,cytotoxicity at 10 µM,-3.29%
CCn1cnnc1C1CCN(C(=O)CCCOc2ccccc2)CC1,cytotoxicity at 10 µM,0.927%
CC(OCC1CC1)C(=O)N1CCCN(Cc2cnn(C)c2)CC1 (stereo not given),cytotoxicity at 10 µM,2.55%
Cn1ccc(C(=O)NCc2cccc(NC(=O)C3CCC3)c2)cc1=O,cytotoxicity at 10 µM,-10%
Cc1noc(C2CCCN(C(=O)c3ccc(Br)o3)C2)n1 (stereo not given),cytotoxicity at 10 µM,1.73%
Cc1cccc(Nc2cc(C)nc(C3CCN(C(C)C)C3)n2)n1 (stereo not given),cytotoxicity at 10 µM,9.93%
O=C(CN(C1=NCCCCC1)c1ccc(Cl)cc1)c1ccccc1,cytotoxicity at 10 µM,12.2%
c1cnc(N2CCC3(CCCN(CC4CC4)C3)CC2)nc1,cytotoxicity at 10 µM,-3.24%
CCCN1CC[C@@H]2OC[C@H](C(=O)Nc3cccnc3)C[C@@H]2C1,cytotoxicity at 10 µM,5.7%
CCCN1CCC(c2nc3ccc(NCc4ccccc4)cn3n2)CC1,cytotoxicity at 10 µM,-125%
COCCN1CCN(C(=O)NC2CC2)Cc2ccc(C)nc21,cytotoxicity at 10 µM,3.51%
CN(C)C1CC2(CCN(C(=O)NC3CC3)CC2)c2ccccc21 (stereo not given),cytotoxicity at 10 µM,-112%
O=C(c1ccc2[nH]ccc2c1)N1CC[C@@H]2CN(CC3CC3)CCO[C@@H]2C1,cytotoxicity at 10 µM,-108%
O=C(NC1CC1)[C@H]1C[C@@H]2CCN(Cc3ccc4c(c3)OCO4)C[C@@H]2O1,cytotoxicity at 10 µM,0.782%
Cc1ccc(N2CC3(COCCN(Cc4ccccn4)C3)OCC2=O)s1 (stereo not given),cytotoxicity at 10 µM,-3.49%
c1cncc(COC2COC3(CCN(c4cnccn4)CC3)C2)c1 (stereo not given),cytotoxicity at 10 µM,1.89%
O=C(c1cnccn1)N1CCN2C[C@H](OCc3ccccc3F)C[C@H]2C1,cytotoxicity at 10 µM,-2.16%
CCN1C(=O)CCC12CCCN(Cc1nccs1)CC2 (stereo not given),cytotoxicity at 10 µM,-0.413%
CC(C)Oc1ncnc2c1CCN(Cc1ccc(F)cc1)CC2,cytotoxicity at 10 µM,5.68%
Cc1cc(CNCC2Cn3nnc(C)c3CO2)oc1C (stereo not given),cytotoxicity at 10 µM,6.65%
CS(=O)(=O)N1CCCCC12CCCN(Cc1nccs1)C2 (stereo not given),cytotoxicity at 10 µM,9.94%
CC(C)CCN1Cc2c(C(=O)N3CCCC3)nn(C)c2C1,cytotoxicity at 10 µM,-0.173%
CC(C)Nc1nc2c(c(NC3CC3)n1)CCN(Cc1nccn1C)CC2,cytotoxicity at 10 µM,0.325%
COCc1cnc2n1CCN(C(=O)c1ccc3ccccc3n1)C2C (stereo not given),cytotoxicity at 10 µM,-112%
Fc1cnc(N2CCC3(CC2)CN(Cc2cccs2)CCO3)nc1,cytotoxicity at 10 µM,12.4%
COCCN1CCCCC12CC(=O)N(c1cccc(C#N)c1)C2 (stereo not given),cytotoxicity at 10 µM,-102%
Cc1cc(C)cc(NC(=O)Nc2c(O)c3ccccc3oc2=O)c1,cytotoxicity at 10 µM,9.24%

# From ChEMBL document CHEMBL4513216, “Probing the Open Global Health Chemical Diversity Library for Multistage-Active Starting Points for Next-Generation Antimalarials” (ACS Infect Dis, 2020)
